Experimental data as given in ChEMBL document CHEMBL1799968, “Dimethyl-diphenyl-propanamide derivatives as nonsteroidal dissociated glucocorticoid receptor agonists” (J Med Chem, 2010).

Assays:
[1] = biological target: T1, Progesterone receptor (Homo sapiens, UniProt P06401); assay: Binding affinity to progesterone receptor by fluorescence polarization assay
T1 sequence (P06401 whole entry): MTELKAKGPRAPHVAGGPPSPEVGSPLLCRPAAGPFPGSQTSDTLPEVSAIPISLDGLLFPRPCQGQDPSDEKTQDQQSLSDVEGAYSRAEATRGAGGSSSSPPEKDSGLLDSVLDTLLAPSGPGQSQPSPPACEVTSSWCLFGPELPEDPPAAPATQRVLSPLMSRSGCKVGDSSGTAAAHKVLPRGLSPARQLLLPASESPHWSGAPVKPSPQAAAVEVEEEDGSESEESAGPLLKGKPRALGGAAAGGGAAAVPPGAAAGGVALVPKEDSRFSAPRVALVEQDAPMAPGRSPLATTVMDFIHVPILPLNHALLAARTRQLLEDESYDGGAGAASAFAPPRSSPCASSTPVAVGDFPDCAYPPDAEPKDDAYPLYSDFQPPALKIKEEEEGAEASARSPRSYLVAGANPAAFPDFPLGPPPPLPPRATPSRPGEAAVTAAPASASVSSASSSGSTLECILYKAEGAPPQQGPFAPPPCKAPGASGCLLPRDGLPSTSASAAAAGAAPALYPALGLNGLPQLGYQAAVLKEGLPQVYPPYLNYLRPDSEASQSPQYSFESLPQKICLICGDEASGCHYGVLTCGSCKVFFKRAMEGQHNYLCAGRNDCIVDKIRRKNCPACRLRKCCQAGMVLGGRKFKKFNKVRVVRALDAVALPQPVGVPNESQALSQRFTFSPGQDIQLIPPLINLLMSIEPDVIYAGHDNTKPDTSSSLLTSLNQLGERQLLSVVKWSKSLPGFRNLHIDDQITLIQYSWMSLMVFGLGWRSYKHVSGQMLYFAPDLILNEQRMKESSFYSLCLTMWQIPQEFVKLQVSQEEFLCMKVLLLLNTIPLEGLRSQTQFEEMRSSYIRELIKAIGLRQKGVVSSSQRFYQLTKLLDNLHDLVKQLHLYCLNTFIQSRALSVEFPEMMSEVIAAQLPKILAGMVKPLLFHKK
Procedure, shortened: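 Fluorescence polarization competition of test compound against a fluorescently labelled ligand for binding to full-length receptor or its ligand-binding domain.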

[2] = biological target: T2, Glucocorticoid receptor (Homo sapiens) (UniProt P04150); assay: Transrepression activity of glucocorticoid receptor in human A549 cells assessed as inhibition of IL1beta-stimulated NFkappaB-dependent E-selectin transcription by luciferase reporter gene assay relative to Dexamethasone; assay type: cell-based
T2 sequence (whole entry): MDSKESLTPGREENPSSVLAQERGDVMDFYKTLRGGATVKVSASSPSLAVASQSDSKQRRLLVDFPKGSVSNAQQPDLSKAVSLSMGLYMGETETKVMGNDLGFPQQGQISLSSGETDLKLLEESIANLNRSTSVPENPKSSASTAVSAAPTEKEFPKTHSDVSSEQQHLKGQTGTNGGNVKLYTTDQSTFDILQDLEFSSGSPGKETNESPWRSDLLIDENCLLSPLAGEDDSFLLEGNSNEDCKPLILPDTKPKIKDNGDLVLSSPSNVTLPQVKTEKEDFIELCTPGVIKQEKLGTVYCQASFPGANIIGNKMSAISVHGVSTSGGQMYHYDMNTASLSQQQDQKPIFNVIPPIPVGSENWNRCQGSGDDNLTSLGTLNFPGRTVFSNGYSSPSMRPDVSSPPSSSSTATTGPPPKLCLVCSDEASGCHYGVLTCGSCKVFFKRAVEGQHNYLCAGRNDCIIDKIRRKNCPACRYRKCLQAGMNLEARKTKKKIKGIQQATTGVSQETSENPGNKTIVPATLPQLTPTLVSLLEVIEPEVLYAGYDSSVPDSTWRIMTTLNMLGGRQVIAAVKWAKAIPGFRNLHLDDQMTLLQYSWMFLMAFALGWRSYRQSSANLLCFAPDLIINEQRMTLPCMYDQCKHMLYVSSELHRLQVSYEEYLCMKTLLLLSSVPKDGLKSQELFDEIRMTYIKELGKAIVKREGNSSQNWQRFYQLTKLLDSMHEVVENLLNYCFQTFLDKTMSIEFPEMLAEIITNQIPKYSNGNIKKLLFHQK

[3] = biological target: T3, Mineralocorticoid receptor (Homo sapiens, UniProt P08235); assay: Agonist activity at mineralocorticoid receptor in human A549 cells; assay type: functional, cell-based
T3 sequence (P08235 whole entry): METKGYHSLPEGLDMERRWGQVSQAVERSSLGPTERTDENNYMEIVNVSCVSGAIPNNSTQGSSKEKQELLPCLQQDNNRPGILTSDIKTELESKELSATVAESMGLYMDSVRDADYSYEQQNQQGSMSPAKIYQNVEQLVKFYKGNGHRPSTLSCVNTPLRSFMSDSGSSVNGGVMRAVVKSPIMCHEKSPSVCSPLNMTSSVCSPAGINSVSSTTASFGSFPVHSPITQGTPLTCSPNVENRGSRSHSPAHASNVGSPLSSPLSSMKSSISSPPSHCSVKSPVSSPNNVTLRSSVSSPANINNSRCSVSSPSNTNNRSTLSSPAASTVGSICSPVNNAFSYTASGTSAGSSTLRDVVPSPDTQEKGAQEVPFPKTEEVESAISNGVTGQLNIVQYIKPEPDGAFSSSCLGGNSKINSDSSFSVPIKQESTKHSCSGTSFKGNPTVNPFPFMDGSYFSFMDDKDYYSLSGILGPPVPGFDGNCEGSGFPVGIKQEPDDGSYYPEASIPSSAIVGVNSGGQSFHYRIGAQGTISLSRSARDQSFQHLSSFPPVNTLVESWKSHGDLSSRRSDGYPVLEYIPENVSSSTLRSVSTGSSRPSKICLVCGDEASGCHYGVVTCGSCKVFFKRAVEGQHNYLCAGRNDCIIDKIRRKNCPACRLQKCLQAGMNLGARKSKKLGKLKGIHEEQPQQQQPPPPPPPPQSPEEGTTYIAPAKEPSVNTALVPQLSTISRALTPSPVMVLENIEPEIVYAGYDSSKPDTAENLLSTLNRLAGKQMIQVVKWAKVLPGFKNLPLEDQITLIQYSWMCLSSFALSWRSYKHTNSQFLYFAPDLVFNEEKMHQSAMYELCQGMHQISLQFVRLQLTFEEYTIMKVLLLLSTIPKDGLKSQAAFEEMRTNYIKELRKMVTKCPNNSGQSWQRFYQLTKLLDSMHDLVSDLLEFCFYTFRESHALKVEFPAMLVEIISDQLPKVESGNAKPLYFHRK

[4] = Selectivity ratio of Ki of GRapha to Ki of estrogen receptor alpha

Compound | Ki [1] | Efficacy [2] | EC50 [3] | Ratio Ki [4]
CC(C)(C(=O)Nc1nccs1)[C@H]1c2ccccc2Oc2cc(O)ccc21 | 22 nM | 68% | > 5000 nM | > 6800
CC(C)(C(=O)Nc1nccs1)[C@@H](c1ccccc1)c1ccc(O)c(F)c1 | 53 nM | 68% | > 5000 nM | > 6800
CC(C)(C(=O)Nc1nncs1)[C@H]1c2ccccc2Oc2cc(O)ccc21 | 53 nM | 62% | > 5000 nM | > 6800
CC(C)(C(=O)Nc1nccs1)[C@@H](c1ccccc1)c1ccc(O)cc1 | 273 nM | 52% | > 5000 nM | > 6800
CC(C)(C(=O)Nc1nccs1)[C@@H](c1ccccc1)c1ccc(O)c(Br)c1 | 31 nM | 71% | > 5000 nM | > 6800
